How the values were obtained:
[1] = tested on: Bel-7402; experiment: Cytotoxicity against human Bel-7402 cells after 72 hrs by sulforhodamine B assay; type: functional, cell-based; settings: Bel-7402, 72 h
In short: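 BEL-7402 human hepatoma cells treated 72 h; cell protein measured by sulforhodamine B assay. IC50 taken from dose–response curves as concentration causing 50% drop in absorption relative to control cells. Means ± SD of three independent experiments, triplicate wells per concentration. 10-Hydroxycamptothecine served as positive control.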

[2] = tested on: HL-60; experiment: Cytotoxicity against human HL-60 cells after 72 hrs by MTT assay; type: functional, cell-based; settings: HL-60, 72 h
In short: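 HL-60 human leukemia cells exposed to glycosides for 72 h; viability read by MTT colorimetric assay in 96-well microplates. Dose–response curves plotted; IC50 = concentration giving 50% reduction of absorption versus control cells. Three independent experiments, each concentration in triplicate wells; mean ± SD. 10-Hydroxycamptothecine as positive control.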

| Structure (SMILES) | IC50 [1] [µM] | IC50 [2] [µM] |
| --- | --- | --- |
| CO[C@@H]1[C@@H](O)[C@H](O[C@@H]2[C@@H](O)[C@H](O[C@H]3[C@H](O)[C@@H](O)[C@H](O[C@H]4[C@H](O[C@H]5CC[C@]6(C)C7=C[C@H](O)[C@@]89C(=O)O[C@@](C)(C(=O)CCC(C)(C)OC(C)=O)[C@H]8CC[C@@]9(C)[C@@H]7CC[C@H]6C5(C)C)OC[C@@H](OS(=O)(=O)O)[C@@H]4O)O[C@@H]3C)O[C@H](CO)[C@H]2O)O[C@H](CO)[C@H]1O [FUSCOCINEROSIDE A] | 5.58 | 6.21 |
| CO[C@@H]1[C@@H](O)[C@H](O[C@@H]2[C@@H](O)[C@H](O[C@H]3[C@H](O)[C@@H](O)[C@H](O[C@H]4[C@H](O[C@H]5CC[C@]6(C)C7=C[C@H](O)[C@@]89C(=O)O[C@@](C)(C(=O)CCC(C)C)[C@H]8CC[C@@]9(C)[C@@H]7CC[C@H]6C5(C)C)OC[C@@H](OS(=O)(=O)O)[C@@H]4O)O[C@@H]3C)O[C@H](CO)[C@H]2O)O[C@H](CO)[C@H]1O [FUSCOCINEROSIDE B] | 2.64 | 3.75 |
| CO[C@@H]1[C@@H](O)[C@H](O[C@@H]2[C@@H](O)[C@H](O[C@H]3[C@H](O)[C@@H](O)[C@H](O[C@H]4[C@H](O[C@H]5CC[C@]6(C)C7=C[C@H](O)[C@@]89C(=O)O[C@@](C)(C%10CCC(C)(C)O%10)[C@H]8CC[C@@]9(C)[C@@H]7CC[C@H]6C5(C)C)OC[C@@H](OS(=O)(=O)O)[C@@H]4O)O[C@@H]3C)O[C@H](CO)[C@H]2O)O[C@H](CO)[C@H]1O (some centres not stated) [FUSCOCINEROSIDE C] | 0.58 | 0.88 |
| CO[C@@H]1[C@@H](O)[C@H](O[C@@H]2[C@@H](O)[C@H](O[C@H]3[C@H](O)[C@@H](O)[C@H](O[C@H]4[C@H](O[C@H]5CC[C@]6(C)C7=C[C@H](O)[C@@]89C(=O)O[C@@](C)(C%10CCC(C)(C)O%10)[C@@]8(O)CC[C@@]9(C)[C@@H]7CC[C@H]6C5(C)C)OC[C@@H](OS(=O)(=O)O)[C@@H]4O)O[C@@H]3C)O[C@H](CO)[C@H]2O)O[C@H](CO)[C@H]1O (some centres not stated) [HOLOTHURIN A] | 0.76 | 4.42 |
| CC[C@@]1(O)C(=O)OCc2c1cc1n(c2=O)Cc2cc3cc(O)ccc3nc2-1 [HYDROXYCAMPTOTHECIN] | 0.28 | 0.41 |
| CO[C@@H]1[C@@H](O)[C@H](O[C@@H]2[C@@H](O)[C@H](O[C@H]3[C@H](O)[C@@H](O)[C@H](O[C@H]4[C@H](O[C@H]5CC[C@]6(C)C7=C[C@H](O)[C@@]89C(=O)O[C@@](C)(CCCC(C)C)[C@H]8CC[C@@]9(C)[C@@H]7CC[C@H]6C5(C)C)OC[C@@H](OS(=O)(=O)O)[C@@H]4O)O[C@@H]3C)O[C@H](CO)[C@H]2O)O[C@H](CO)[C@H]1O [PERVICOSIDE C] | 0.66 | 4.48 |
